Experiments:
[1] = Cmax in human; format: ADME
[2] = system: Jurkat; assay: Cytostatic activity against eFluor670-labelled human Jurkat cells assessed as live cells at 10 ng/ml measured immediately after compound addition by Hoechst-33258 staining-based FACS analysis (reference value: 98.2%); format: functional
[3] = system: Jurkat; assay: Cytostatic activity against eFluor670-labelled human Jurkat cells assessed as live cells at 10 ng/ml measured on day 1 post dose by Hoechst-33258 staining-based FACS analysis (reference value: 98.2%); format: functional
[4] = system: Jurkat; assay: Cytostatic activity against eFluor670-labelled human Jurkat cells assessed as live cells at 10 ng/ml measured on day 2 post dose by Hoechst-33258 staining-based FACS analysis (reference value: 97%); format: functional
[5] = system: Jurkat; assay: Cytostatic activity against eFluor670-labelled human Jurkat cells assessed as live cells at 10 ng/ml measured on day 3 post dose by Hoechst-33258 staining-based FACS analysis (reference value: 98.3%); format: functional
[6] = system: Jurkat; assay: Cytostatic activity against eFluor670-labelled human Jurkat cells assessed as live cells at 10 ng/ml measured on day 4 post dose by Hoechst-33258 staining-based FACS analysis (reference value: 97.3%); format: functional
[7] = system: Jurkat; assay: Cytostatic activity against eFluor670-labelled human Jurkat cells assessed as live cells at 10 ng/ml measured on day 5 post dose by Hoechst-33258 staining-based FACS analysis (reference value: 97%); format: functional
[8] = system: NALM-6; assay: Cytostatic activity against eFluor670-labelled human NALM6 cells assessed as live cells at 5 ng/ml measured immediately after compound addition by Hoechst-33258 staining-based FACS analysis (reference value: 95.8%); format: functional
[9] = system: NALM-6; assay: Cytostatic activity against eFluor670-labelled human NALM6 cells assessed as live cells at 5 ng/ml measured on day 1 by Hoechst-33258 staining-based FACS analysis (reference value: 95.5%); format: functional
[10] = system: NALM-6; assay: Cytostatic activity against eFluor670-labelled human NALM6 cells assessed as live cells at 5 ng/ml measured on day 2 by Hoechst-33258 staining-based FACS analysis (reference value: 97.7%); format: functional
[11] = system: NALM-6; assay: Cytostatic activity against eFluor670-labelled human NALM6 cells assessed as live cells at 5 ng/ml measured on day 3 by Hoechst-33258 staining-based FACS analysis (reference value: 98.6%); format: functional
[12] = system: NALM-6; assay: Cytostatic activity against eFluor670-labelled human NALM6 cells assessed as live cells at 5 ng/ml measured on day 4 by Hoechst-33258 staining-based FACS analysis (reference value: 98.6%); format: functional
[13] = system: NALM-6; assay: Cytostatic activity against eFluor670-labelled human NALM6 cells assessed as live cells at 5 ng/ml measured on day 5 by Hoechst-33258 staining-based FACS analysis (reference value: 98.6%); format: functional
[14] = system: REH; assay: Cytostatic activity against eFluor670-labelled human REH cells assessed as live cells at 20 ng/ml measured immediately after compound addition by Hoechst-33258 staining-based FACS analysis (reference value: 44.1%); format: functional
[15] = system: REH; assay: Cytostatic activity against eFluor670-labelled human REH cells assessed as live cells at 20 ng/ml measured on day 1 by Hoechst-33258 staining-based FACS analysis (reference value: 89.8%); format: functional
[16] = system: REH; assay: Cytostatic activity against eFluor670-labelled human REH cells assessed as live cells at 20 ng/ml measured on day 2 by Hoechst-33258 staining-based FACS analysis (reference value: 90.8%); format: functional
[17] = system: REH; assay: Cytostatic activity against eFluor670-labelled human REH cells assessed as live cells at 20 ng/ml measured on day 4 by Hoechst-33258 staining-based FACS analysis (reference value: 88%); format: functional
[18] = system: REH; assay: Cytostatic activity against eFluor670-labelled human REH cells assessed as live cells at 20 ng/ml measured on day 5 by Hoechst-33258 staining-based FACS analysis (reference value: 85.6%); format: functional
[19] = Cytotoxicity against PHA/LPS-stimulated CD3-positive T-lymphocytes in eFluor-670-labeled human PBMC assessed as divided cells at 5 ng/ml administered post 18 hrs of PHA/LPS-stimulation measured after 72 hrs by Hoechst-33258 staining-based FACS analysis (reference value: 24.2%); format: toxicity; conditions: t-cell
Summary of the method: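 PBMC were labelled with 1 μmol/L CPD, stimulated with PHA (5 μg/mL) plus LPS (1 μg/mL), and seeded at 3 × 10^5 cells/well in 300 μL. Compound was added after 18 h and left for 72 h. Cells were stained with anti-CD3. Unstimulated cells set the CPD+ gate. Proliferation index, division index and % divided were calculated for CPD+CD3+ Hoechst-negative cells.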

Row | Compound | Cmax [1] | Activity [2] | Activity [3] | Activity [4] | Activity [5] | Activity [6] | Activity [7] | Activity [8] | Activity [9] | Activity [10] | Activity [11] | Activity [12] | Activity [13] | Activity [14] | Activity [15] | Activity [16] | Activity [17] | Activity [18] | Activity [19]
1 | CN(Cc1cnc2nc(N)nc(N)c2n1)c1ccc(C(=O)N[C@@H](CCC(=O)O)C(=O)O)cc1 [METHOTREXATE] | > 1000 µM | – | – | – | – | – | – | – | – | – | – | – | – | – | – | – | – | – | –
2 | COc1cccc2c1C(=O)c1c(O)c3c(c(O)c1C2=O)C[C@@](O)(C(=O)CO)C[C@@H]3O[C@H]1C[C@H](N)[C@H](O)[C@H](C)O1 [DOXORUBICIN] | – | 98.2% | 97% | 78.5% | 42.8% | 9.46% | 10.5% | 95.8% | 95.2% | 96.5% | 96.3% | 93.8% | 87.8% | 44.1% | 73.5% | 26.7% | 2.72% | 1.19% | 18.1%
